Assay results taken from ChEMBL document CHEMBL2163314, “Potent aminocyclitol glucocerebrosidase inhibitors are subnanomolar pharmacological chaperones for treating gaucher disease” (J Med Chem, 2012).
Residue numbers refer to the chain shown, from its start. The source made the active and inactive calls. The calls are words filed in the database; no cut-off is given here.

What was measured:
[1] = tested on: T1, Lysosomal acid glucosylceramidase (Homo sapiens), P04062 [N409S]; experiment: Agonist activity at glucosylceramidase N370S mutant in lymphoblast obtained from gauchers patient using 4-methylumbelliferyl-beta-D-glucopyranoside as substrate preincubated at 1 to 5000 nM for 3 days measured 2 hrs post substrate addition by fluorescence assay relative to untreated control; format: functional
T1 sequence (whole entry): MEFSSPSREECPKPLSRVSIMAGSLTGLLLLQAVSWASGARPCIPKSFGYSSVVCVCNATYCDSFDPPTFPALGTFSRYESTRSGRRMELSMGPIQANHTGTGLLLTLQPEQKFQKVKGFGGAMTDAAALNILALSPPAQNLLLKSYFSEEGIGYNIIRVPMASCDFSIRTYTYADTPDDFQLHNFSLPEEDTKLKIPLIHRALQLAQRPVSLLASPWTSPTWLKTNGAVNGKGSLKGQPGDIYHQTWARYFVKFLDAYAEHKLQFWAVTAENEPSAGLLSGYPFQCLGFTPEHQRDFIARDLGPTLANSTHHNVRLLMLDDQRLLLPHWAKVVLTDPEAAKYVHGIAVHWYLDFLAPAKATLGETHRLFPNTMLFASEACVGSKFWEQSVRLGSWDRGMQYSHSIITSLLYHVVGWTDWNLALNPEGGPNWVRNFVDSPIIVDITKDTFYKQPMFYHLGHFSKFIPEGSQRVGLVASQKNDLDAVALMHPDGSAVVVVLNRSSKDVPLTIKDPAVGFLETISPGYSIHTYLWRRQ
Summary of the method: (§1)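 Patient-derived N370S homozygous lymphoblasts (RPMI-1640, 15% FBS, 37 °C, 5% CO2; passages 5–16) seeded at 2 × 10^5 cells/well, exposed to compound for 3 days. Cells washed in PBS and lysed in water by sonication. Homogenate incubated with 6 mM 4-MU-β-glucoside in 0.1 M citrate phosphate pH 5.2 with 0.25% taurocholate and 0.1% Triton X-100, 37 °C, 2 h. Fluorescence read at 355/460 nm; activity normalized to untreated cells; triplicate.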

[2] = biological target: T2, Lysosomal acid glucosylceramidase (Homo sapiens) (UniProt P04062); details: 50 uM
T2 sequence (whole entry): T1 sequence (whole entry) with S409N

[3] = tested on: T1, Lysosomal acid glucosylceramidase (Homo sapiens), P04062 [N409S]; experiment: Agonist activity at glucosylceramidase N370S mutant in lymphoblast obtained from Gaucher disease patient using 4-methylumbelliferyl-beta-D-glucopyranoside as substrate preincubated at 1 nM for 3 days measured 2 hrs post substrate addition by fluorescence assay relative to untreated control; format: functional; summary of the method: as §1
[4] = tested on: T1, Lysosomal acid glucosylceramidase (Homo sapiens), P04062 [N409S]; experiment: Agonist activity at glucosylceramidase N370S mutant in lymphoblast obtained from Gaucher disease patient using 4-methylumbelliferyl-beta-D-glucopyranoside as substrate preincubated at 1 uM for 3 days measured 2 hrs post substrate addition by fluorescence assay relative to untreated control; format: functional; summary of the method: as §1
[5] = biological target: Lysosomal alpha-glucosidase (Homo sapiens) (UniProt P10253); experiment: Inhibition of lysosomal alpha-glucosidase in human fibroblast at 5 uM after 24 hrs
[6] = biological target: T3, Ceramide glucosyltransferase (Mus musculus) (UniProt O88693); experiment: Inhibition of GCS activity in mouse tissue homogenate at 250 uM
T3 sequence (whole entry): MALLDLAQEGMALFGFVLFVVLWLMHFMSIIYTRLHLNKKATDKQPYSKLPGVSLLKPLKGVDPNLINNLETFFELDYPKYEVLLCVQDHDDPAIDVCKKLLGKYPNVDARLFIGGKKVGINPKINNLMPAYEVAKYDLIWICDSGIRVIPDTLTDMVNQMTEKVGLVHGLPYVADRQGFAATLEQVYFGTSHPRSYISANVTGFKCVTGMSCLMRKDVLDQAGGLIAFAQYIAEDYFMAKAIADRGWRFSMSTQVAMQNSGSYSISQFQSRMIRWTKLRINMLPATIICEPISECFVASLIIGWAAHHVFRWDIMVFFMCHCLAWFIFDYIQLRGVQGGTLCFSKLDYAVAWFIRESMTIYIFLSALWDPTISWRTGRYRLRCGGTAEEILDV

[7] = biological target: T3, Ceramide glucosyltransferase (Mus musculus); experiment: Inhibition of GCS activity in mouse tissue homogenate at 50 uM
[8] = Cytotoxicity against human fibroblasts at 50 uM; format: cell-based; details: fibroblast
[9] = Cytotoxicity against human fibroblasts at 5 uM; format: cell-based; details: fibroblast
[10] = Agonist activity at glucosylceramidase […] mutant in lymphoblast obtained from Gaucher disease patient using 4-methylumbelliferyl-beta-D-glucopyranoside as substrate preincubated at 100 nM for 3 days measured 2 hrs post substrate addition by fluorescence assay relative to untreated control; format: functional, Homo sapiens
Summary of the method: (§2)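 Homozygous L444P GD type 2 patient-derived lymphoblasts (GM08752) in RPMI-1640 with 15% FBS, seeded at 2 × 10^5 cells/well and exposed to compound for 3 days. Cells were washed with PBS and sonicated in water. Homogenate was assayed with 6 mM 4-methylumbelliferyl-β-D-glucopyranoside in 0.1 M citrate phosphate, pH 5.2, with 0.25% taurocholate and 0.1% Triton X-100, for 2 h at 37 °C. Fluorescence read at 355/460 nm, normalized to untreated cells, triplicate.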

[11] = Agonist activity at glucosylceramidase […] mutant in lymphoblast obtained from Gaucher disease patient using 4-methylumbelliferyl-beta-D-glucopyranoside as substrate preincubated at 1 uM for 3 days measured 2 hrs post substrate addition by fluorescence assay relative to untreated control; format: functional, Homo sapiens; summary of the method: as §2

inhibition [5] | inhibition [6] | inhibition [7] | SMILES | Activity [1] | inhibition [2] | Activity [8] | Activity [9] | also measured
– | – | – | CCCCCCCCCN[C@H]1[C@H](O)[C@@H](O)[C@H](O)[C@@H](O)[C@@H]1O | inactive | 23% | – | – | –
< 16% | 56% | inactive | CCCCCCCCCN[C@H]1[C@H](O)[C@@H](O)[C@H](O)[C@@H](O)[C@@H]1OCCCCCCCCC.Cl | – | – | Toxic | Non-toxic | inhibition [3]: 90%; fold change (FC) [4]: 1.4
< 16% | 56% | inactive | CCCCCCCCCN(CCCCCCCCC)[C@@H]1[C@H](O)[C@H](O)[C@@H](O)[C@H](O)[C@H]1O.Cl | inactive | – | Toxic | Non-toxic | –
inactive | 56% | inactive | CCCCCCCCCN[C@H]1[C@H](O)[C@@H](O)[C@H](O)[C@@H](O)[C@H]1OCCCCCCCCC.Cl | – | – | Toxic | Non-toxic | fold change (FC) [3]: 1.9
– | – | – | CCCCCCCCCO[C@H]1[C@@H](N)[C@H](O)[C@@H](O)[C@H](O)[C@H]1O.Cl | – | – | – | – | fold change (FC) [10]: 1.3
– | – | – | CCCCCCCCCN[C@H]1[C@H](O)[C@@H](O)[C@H](O)[C@@H](O)[C@H]1OC.Cl | – | – | – | – | fold change (FC) [4]: 2
– | – | – | CCCCCCCCCN[C@@H]1[C@H](O)[C@H](O)[C@@H](O)[C@H](O)[C@H]1O.Cl | – | – | – | – | fold change (FC) [10]: 1.2
– | – | – | CCCCCCCCCN[C@@H]1[C@H](O)[C@@H](O)[C@H](O)[C@@H](O)[C@@H]1O | inactive | 23% | – | – | –
– | – | – | CCCCCCCCCN[C@H]1[C@H](O)[C@@H](O)[C@H](O)[C@@H](O)[C@@H]1OC.Cl | – | 23% | – | – | fold change (FC) [11]: 1.5
